Measurements as given in paper PMC2174336 (The Journal of Cell Biology, 2001).
Bridges are numbered along the chain shown (N, C = ends). Where no end group is shown, it is not given here.

How the values were obtained:
[1] = test system: αM subunit I domain; assay: LLG-C4-GST binding to purified αM subunit I domain; conditions: LLG-C4-GST 10 μg/ml; for inhibition of LLG-C4-GST binding to the I domain: peptide 100 μM, triplicate wells
How it was run: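 The αM I domain was expressed as a GST fusion in E. coli, purified on glutathione beads and released by thrombin cleavage; it was then coated on wells. Peptide–GST fusion or GST at the indicated concentrations (10 μg/ml in methods) was incubated 1 h in 25 mM octylglucoside/TBS/1 mM MnCl2. Bound protein was detected with Eu3+-labelled anti-GST antibodies. Triplicate wells, three experiments.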

[2] = test system: THP-1 cells; assay: THP-1 cell adhesion to von Willebrand factor; type: cell-based; conditions: data not shown
How it was run: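 THP-1 cells were incubated 60 min at 37°C in wells coated with von Willebrand factor or fibronectin (2 μg per well, BSA-blocked), with test peptides at the indicated concentrations. Unbound cells were washed off with PBS and bound cells read by phosphatase assay. Triplicate wells.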

[3] = test system: THP-1 cells; assay: Inhibition of THP-1 cell adhesion to LLG-C4-GST or LLG-C4 substratum; type: cell-based
How it was run: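 THP-1 cells were mixed in suspension with test peptides at the indicated final concentrations, or with 2.5 mM EDTA. They were then incubated 60 min in wells coated with peptide–GST fusion. Unbound cells were removed by PBS washing and bound cells quantitated by phosphatase assay. Mean of triplicate wells; repeated in two further experiments.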

[4] = test system: αMβ2 integrin; assay: LLG-C4-GST binding to immunocaptured αMβ2 integrin; conditions: integrin immunocaptured with MEM170 or OKM1
How it was run: (§1)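 Integrins from buffy-coat lysate in 1% octylglucoside/1 mM MnCl2/TBS were captured for 2 h at 4°C on wells coated with subunit antibodies (MEM170, OKM1 or 2E7), then washed five times. Peptide–GST fusion or GST (10 μg/ml; 2 μg/well per legend) bound 1 h in 25 mM octylglucoside/TBS/1 mM MnCl2, ± EDTA. Detection by Eu3+-chelate-labelled anti-GST antibody fluorescence. Repeated three times.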

[5] = test system: β2 integrin; assay: LLG-C4-GST binding to integrin immunocaptured with β2 subunit antibody 2E7; conditions: β2 subunit antibody 2E7 used for immunocapture
How it was run: as §1

[6] = test system: αXβ2 integrin–transfected L cells; assay: Binding of αXβ2 integrin-transfected L cells to LLG-C4-GST; type: cell-based, mouse; conditions: three experiments in triplicate wells
How it was run: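 αXβ2-transfected mouse L cells were incubated in wells coated with peptide–GST fusion or GST (2 μg/well, BSA-blocked), 60 min at 37°C, 10^5 cells/well. The β2-blocking antibody 7E4 or EDTA served as competitors. After PBS washing, bound cells were read by phosphatase assay and given as percentage adhesion. Triplicate wells; three experiments.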

[7] = test system: T cells; assay: T cell binding to TNF-α-stimulated Eahy926 endothelial cell monolayer; type: cell-based; conditions: peptide 50 μM; 45 min; phosphatase assay; triplicate wells
How it was run: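 Eahy926 endothelial cells were seeded at 5×10^4/well, grown 3 d, then stimulated 16 h with TNF-α (10 ng/ml). Blood T cells were isolated by Ficoll-Hypaque and nylon wool. T cells (1.5×10^5/well) were bound 30 min at 4°C then 15 min at 37°C, with test or control peptide at 50 μM. Unbound cells were removed by immersing the plate in PBS. Phosphatase assay; triplicate wells.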

[8] = test system: THP-1 cells; assay: THP-1 adhesion to A2 domain-deleted von Willebrand factor; type: cell-based; conditions: phosphatase assay; triplicate wells
How it was run: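 Wild-type or A2-domain-deleted recombinant von Willebrand factor was captured on wells coated with anti-von Willebrand factor antibody D′-D3. THP-1 cells were incubated with competitor peptides at the stated concentrations. Bound cells were read by phosphatase assay, expressed relative to wild-type von Willebrand factor binding (100%). Triplicate wells; similar in two further experiments.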

[9] = test system: THP-1 cells; assay: THP-1 cell adhesion to immobilized peptides or GST fusion proteins; type: cell-based; conditions: 60 min; for THP-1 cell binding to substance coated on microtiter wells: phorbol ester–activated THP-1 cells, phosphatase assay
How it was run: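 Proteins or synthetic peptides coated at 2 μg per well in TBS unless indicated; polymerised peptide made with 0.25% final glutaraldehyde. Wells blocked with 5% BSA and washed with PBS. Cells were preactivated for 30 min at room temperature in serum-free medium with 50 nM phorbol dibutyrate or 200 μM activating peptide. Then 10^5 cells/well were incubated 60 min at 37°C. Bound cells were read by cellular phosphatase assay.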

[10] = test system: Jurkat cells; assay: Jurkat cell adhesion to ICAM-1-Fc; type: cell-based
[11] = test system: THP-1 cells; assay: THP-1 cell migration on fibrinogen-coated Transwell filters; type: cell-based; conditions: 200 μM; 8-μm Transwell; 10% serum; 18 h; n = 6
How it was run: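 Both faces of 8-μm-pore Transwell filters were coated with fibrinogen or peptide–GST fusion (40 μg/ml; GST control) and blocked with 5% BSA. THP-1 cells (5×10^4) were placed in the upper chamber in 10% serum medium, ± test peptides at 200 μM; the lower chamber held the same medium. After 18 h at 37°C, filters were methanol-fixed and stained with 0.1% toluidine blue. Cells on the lower surface were counted microscopically.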

[12] = test system: αMβ2 integrin; assay: Phage binding to purified αMβ2 integrin; conditions: phage-displayed peptide; data not shown
[13] = target: β2 integrins of THP-1 cells (adhesion to LLG-C4 substrata)
[14] = target: β2 integrins of THP-1 cells (adhesion to LLG-C4 substrata); remark: listed apart in the source

## CPCFLLGCC [LLG-C4 (1)]
[1]
  inhibition of LLG-C4-GST binding to the I domain: blocked

## CLLGC (disulfide)
[2]
  inhibition of THP-1 binding to von Willebrand factor at 500 μM: inhibited
[3]; LLG-C4-GST substratum, phosphatase assay
  concentrations at which THP-1 cell adhesion on LLG-C4-GST was readily inhibited: ≥ 1 mM

## O=C(O)CN(CCN(CC(=O)O)CC(=O)O)CC(=O)O [EDTA]
[4]
  effect of EDTA on LLG-C4-GST binding to αMβ2 integrin: inhibited the binding
[5]
  effect of EDTA on LLG-C4-GST binding to integrin captured with 2E7: only partially inhibited
[6]
  binding of αXβ2-transfected L cells to LLG-C4-GST, effect of competitor: inhibited
[1]; EDTA 2.5 mM
  effect of EDTA on LLG-C4-GST binding to the I domain: blocked the binding
[3]; EDTA 2.5 mM, phorbol ester–activated cells
  effect of EDTA on THP-1 binding to LLG-C4-GST: abolished the binding

## ACDCRGDCFCG (also: bicyclic or more (positions not given here)) [RGD-4C]
[7]
  effect on T cell binding to TNF-α–stimulated endothelial cells: no effect
[8]
  effect on THP-1 adhesion to the A2-deleted von Willebrand factor: blocked

## CPCFLLGCC [LLG-C4 (2)]
[1]
  inhibition of LLG-C4-GST binding to the I domain: did not inhibit

## CAAGC (disulfide)
[3]; LLG-C4-GST substratum
  competition of THP-1 cell adhesion on LLG-C4-GST (in words): only a weak competitor

## CPCFLLGCC (also: bicyclic or more (positions not given here)) [C(1-9;3-8)]
[9]; peptide coated in presence of glutaraldehyde, 10^5 cells per well
  THP-1 cell binding to peptide cross-linked with glutaraldehyde: inactive even after the cross-linking
[9]
  THP-1 cell binding to substance coated on microtiter wells: failed to bind
[10]
  inhibition of Jurkat cell adhesion to ICAM-1-Fc (in words): severalfold less active and had hardly any effect
[11]
  effect on THP-1 cell migration on fibrinogen: inhibited only partially
[3]; relative to C(1-8;3-9)
  fold less active than C(1-8;3-9), THP-1 cell adhesion on LLG-C4-GST: 20 fold

## CPCFLLGCC (also: bicyclic or more (positions not given here)) [LLG-C4]
[9]
  THP-1 cell binding to substance coated on microtiter wells: bound strongly
[12]
  affinity to αMβ2 in phage-binding experiments in comparison to the other clones: higher affinity

## CPCFLLGCC (disulfide 1-8, 3-9) [C(1-8;3-9) peptide]
[13]
  IC50 of inhibition of THP-1 cell adhesion on LLG-C4-GST (blocks m22 with m1): 20 µM

## CLLGC (also: cyclic, type of ring not given here) [CLLGC peptide]
[14]
  inhibition of THP-1 cell adhesion on LLG-C4-GST (blocks m22 with m1): > 1 mM
